Where “and” joins values, the source holds several entries; their conditions need not be identical. Identical values can stand only once. Entries after “also recorded” stand apart in the source; their conditions may differ. Like-named read-outs stand apart in the source and are kept apart here.
What was measured:
[1] = Population pharmacokinetic analysis; format: in vivo, humans
In short: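 Nonlinear mixed-effects model (FOCEI) fitted to 29,372 plasma concentrations from 4170 healthy and RA subjects across 12 studies (IR 1–48 mg, ER 7.5–30 mg), quantified by LC-MS/MS. Two-compartment structure: IR first-order absorption with lag time, ER mixed zero/first-order absorption with lag time, linear elimination; combined additive/proportional residual error. Below-LLOQ values were set to LLOQ/2, with later post-dose ones censored. Co-medications were time-varying covariates. Checked by VPC (400 replicates) and ER pcVPC.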

[2] = format: in vivo, humans
JAK1 = conditions: in vitro cellular assays; cited from earlier work
[3] = cited from earlier work
[4] = cited from earlier work; remark: listed apart in the source
CYP3A = conditions: strong CYP3A inhibitor ketoconazole; cited from earlier work
CYP2D6 = conditions: in vitro data; cited from earlier work
moderate to severe RA = conditions: monotherapy or in combination with csDMARDs; cited from earlier work
[5] = final model, population estimate (%RSE), outliers excluded
[6] = healthy subjects, ER formulation, population estimate
[7] = RA subjects with bodyweight < 60 kg, steady state, simulated
[8] = RA subjects with bodyweight > 100 kg, steady state, simulated

## CC[C@@H]1CN(C(=O)NCC(F)(F)F)C[C@@H]1c1cnc2cnc3[nH]ccc3n12 [upadacitinib, Upadacitinib]
[1]; CWRES versus time
  time-dependent change in upadacitinib clearance with continued treatment: no time-dependent change
[1]; ER dose range of 7.5-30 mg
  dose proportionality of bioavailability: dose-proportional
[1]; ER formulation
  effect of pH-modifying medications on upadacitinib absorption from the ER formulation: no effect
[1]; [5]
  Bioavailability of the extended-release formulation relative to the immediate-release formulation: 76.2% and 76%
  ISV on CL/F in phase I: 21%
  ISV on CL/F in phase II/III: 37%
  ISV on Vc/F in phase I: 24%
  ISV on Vc/F in phase II/III: 53%
[1]; [6]
  apparent oral clearance: 53.7 L/h
  steady-state volume of distribution (sum of the central and peripheral volume of distribution): 294 L
[1]; in vivo
  correlation of baseline hsCRP with upadacitinib clearance: not correlated
  effect of methotrexate on upadacitinib pharmacokinetics: not affect
  effect of pH-modifying agents on upadacitinib pharmacokinetics: not affect
  effects of bodyweight and mild or moderate renal impairment on upadacitinib exposures: statistically significant but non-clinically relevant effects; also recorded: Bodyweight and mild or moderate renal impairment had statistically significant but non-clinically relevant effects on upadacitinib exposures
  higher estimated upadacitinib AUC in RA subjects compared with healthy subjects: 33%
  lower upadacitinib clearance in RA subjects compared with healthy subjects: 25%
[2]; [7]
  AUC higher relative to subjects with a bodyweight of 60-100 kg: 5%
  Cmax higher compared with subjects with a bodyweight of 60-100 kg: 18%
[2]; [8]
  AUC lower relative to subjects with a bodyweight of 60-100 kg: 5%
  Cmax lower compared with subjects with a bodyweight of 60-100 kg: 18%
[2]; RA subjects with moderate renal impairment (CrCl 30 to < 60 mL/min)
  AUC higher compared with RA subjects with normal renal function: 26%
JAK1
  selectivity for JAK1 over JAK2: approximately 60 fold
  selectivity for JAK1 over JAK3: more than 100 fold
[3]; IR formulation
  functional half-life: 3 to 4 h
[3]; after ER dosing
  time at which peak plasma concentrations (Cmax) were reached: 2 to 4 h
[3]; after IR dosing
  time at which peak plasma concentrations (Cmax) were reached: 1 to 2 h
[3]
  Cmax and Cmin of ER 15 and 30 mg once daily versus IR 6 mg and 12 mg twice daily: comparable
  daily AUC of ER 15 and 30 mg once daily versus IR 6 mg and 12 mg twice daily: equivalent
[3]; following administration of the IR or ER formulations
  terminal half-life: 6 to 16 h
[3]; phase I study
  upadacitinib dose eliminated unchanged in urine (renal pathway): Approximately 20%
[3]; range of doses evaluated in phase I and II studies
  linearity of pharmacokinetics: linear pharmacokinetics
[4]
  effect of CYP2D6 metabolic phenotype on apparent oral clearance: no effect
  typical oral clearance in RA patients lower compared with healthy subjects: 24%
CYP3A
  increase in upadacitinib exposures with ketoconazole: approximately 75%
CYP2D6
  contribution of CYP2D6 to upadacitinib metabolism: potential minor contribution
Moderate to severe RA
  clinical signs and symptoms in subjects with moderate to severe RA compared with placebo or active comparators: rapid and significant improvements; also recorded: significantly improved

Reference: article PMC6614152 (Clinical Pharmacokinetics, 2019)
